Series [1] deals with Hepatocyte. As to the kind of experiment: Induction of change in Rps27l protein expression in C57BL/6J mouse primary hepatocytes at 400 uM incubated for 8 hrs by relative-quantitation label-free proteomics analysis relative to NVP. Format: cell-based. The gist of the method:
(§1)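 Fresh primary hepatocytes from male C57BL/6J mice aged 8–13 weeks, adhered overnight, then given fresh medium containing compound (400 μM), NVP (400 μM) or vehicle (0.2% DMSO) for 8 h. Lysate reduced (DTT) and alkylated (iodoacetamide), acetone-precipitated and digested with trypsin. Label-free Top10 nanoLC-MS with precursor ion area quantitation; unpaired t test P values, Cohen's d effect size.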

Series [2] is described as follows: Drug metabolism in C57BL/6J mouse primary hepatocytes assessed as Cytochrome P450-mediated formation of 3-OHD3NVP at 10 uM incubated for 24 hrs by uHPLC-MS analysis. The class given is ADME, cell-based. A digest of the protocol:
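Fresh hepatocytes from male C57BL/6J mice (8–13 weeks), adhered overnight, then 10 μM substrate or vehicle (0.1% DMSO) for 24 h. Medium extracted with acetonitrile (50% final), dried, reconstituted in methanol; uHPLC-Orbitrap targeted SIM plus PRM (monooxygenated metabolites) or high-resolution ions (O-glucuronides, 459.1510/462.1700 ±5 ppm); four experimental replicates.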

The target in the next series is Cytochrome P450 2D6 (Homo sapiens, UniProt P10635). As to the kind of experiment: Drug metabolism assessed as human CYP2D6-mediated formation of 12-OHNVP at 10 uM pre-incubated for 30 mins followed by addition of NADPH regenerating reagents by uHPLC-MS analysis. The class given is ADME. The settings on record: recombinant enzyme. The gist of the method: (§2)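 Insect-cell microsomes with single cDNA-expressed human P450 (100 nM) in 0.1 M potassium phosphate; 10 μM substrate prewarmed 5 min at 37 °C with NADPH-regenerating system, reaction started by adding microsomes; 30 min at 37 °C, 0.1% DMSO. Stopped, dried, reconstituted in methanol; triple-quadrupole SRM (12-OH 283.1→223.0, 2-OH 283.1→160.9, 3-OH 283.1→241.9), peak height; three replicates, mean ± SD.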
Chain of Cytochrome P450 2D6 (P10635 whole entry): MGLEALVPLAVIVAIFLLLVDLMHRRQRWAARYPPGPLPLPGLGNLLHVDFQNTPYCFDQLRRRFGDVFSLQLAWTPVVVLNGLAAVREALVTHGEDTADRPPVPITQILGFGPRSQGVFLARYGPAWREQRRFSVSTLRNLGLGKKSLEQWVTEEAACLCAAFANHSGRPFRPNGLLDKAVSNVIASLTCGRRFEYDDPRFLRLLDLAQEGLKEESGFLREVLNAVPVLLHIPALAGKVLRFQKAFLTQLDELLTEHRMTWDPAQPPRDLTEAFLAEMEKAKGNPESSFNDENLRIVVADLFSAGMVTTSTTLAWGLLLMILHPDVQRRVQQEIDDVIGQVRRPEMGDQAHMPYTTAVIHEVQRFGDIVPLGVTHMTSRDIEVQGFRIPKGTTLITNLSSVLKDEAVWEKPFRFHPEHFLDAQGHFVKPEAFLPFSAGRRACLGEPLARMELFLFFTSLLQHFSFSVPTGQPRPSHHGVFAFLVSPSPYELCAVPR

Series [3] relates to Hepatocyte. As to the kind of experiment: Induction of change in Tf protein expression in C57BL/6J mouse primary hepatocytes at 400 uM incubated for 8 hrs by relative-quantitation label-free proteomics analysis relative to NVP. The class given is cell-based. A digest of the protocol:
as §1

Series [4] has as its system Hepatocyte. Description: Induction of change in CYC1 protein expression in human primary hepatocytes at 10 uM incubated for 48 hrs by relative-quantitation label-free proteomics analysis relative to NVP. Format: cell-based. The gist of the method: (§3)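 Cryoplateable pooled human hepatocytes (10 mixed-sex donors per pool; three pools), adhered overnight, then given fresh medium containing compound (10 μM), NVP (10 μM) or vehicle (0.1% DMSO) for 48 h. Lysate reduced (DTT) and alkylated (iodoacetamide), acetone-precipitated and digested with trypsin. Label-free Top10 nanoLC-MS with precursor ion area quantitation; unpaired t test P values, Cohen's d effect size.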

In series [5] the test system is Hepatocyte. As to the kind of experiment: Induction of change in Gapdh protein expression in C57BL/6J mouse primary hepatocytes at 400 uM incubated for 8 hrs by relative-quantitation label-free proteomics analysis relative to NVP. Format: cell-based. A digest of the protocol:
as §1

For series [6], the system named is Hepatocyte. Description: Induction of change in ACSF3 protein expression in human primary hepatocytes at 10 uM incubated for 48 hrs by relative-quantitation label-free proteomics analysis relative to NVP. The class given is cell-based. The gist of the method: as §3
The subject of series [7] is Cytochrome P450. Description: Drug metabolism in human liver microsomes assessed as Cytochrome P450-mediated formation of 2-OHNVP formation at 5 to 400 uM in presence of NADPH regenerating reagents by uHPLC-MS/MS analysis. Format: ADME. A digest of the protocol: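 Pooled human liver microsomes (2.5 mg/mL) with NADPH-regenerating system, substrate 5–400 μM, 30 min at 37 °C, 0.1% DMSO (0.2% at 400 μM); 2- and 3-OH metabolites by uHPLC-MS/MS Orbitrap; three replicates, mean ± SD.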
For orientation: Liver microsomes are vesicles of endoplasmic reticulum, rich in cytochrome P450 enzymes.

The test system of series [8] is Cytochrome P450. Description: Drug metabolism in human liver microsomes assessed as Cytochrome P450-mediated formation of 12-OHNVP by measuring Kcat/Km ratio in presence of NADPH regenerating reagents by uHPLC-MS/MS analysis. The gist of the method: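 Pooled human liver microsomes (2.5 mg/mL) in potassium phosphate; substrate (1–400 μM) prewarmed 5 min at 37 °C with NADPH-regenerating system, started with microsomes, 30 min at 37 °C. 12-OH product quantified by uHPLC-MS/MS Orbitrap against 12-OHNVP standard curve made in microsomes without NADPH. Kcat/Km taken as slope of linear rate vs substrate fit at nonsaturating 0–50 μM.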

Series [9] concerns Cytochrome P450. As to the kind of experiment: Drug metabolism in human primary hepatocytes assessed as Cytochrome P450-mediated formation of 2-OHNVP at 10 uM incubated for 24 to 48 hrs by uHPLC-MS analysis. Format: ADME, cell-based. The gist of the method: (§4)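 Cryoplateable pooled human hepatocytes (10 mixed-sex donors per pool, three lots), adhered overnight, then 10 μM substrate or vehicle (0.1% DMSO) for 24 or 48 h in InVitroGRO CP medium. Medium extracted with 50% acetonitrile, dried, reconstituted in methanol; uHPLC-Orbitrap MS/MS for monooxygenated metabolites, high-resolution MS for O-glucuronide.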

The test system of series [10] is Hepatocyte. Description: Induction of change in KARS protein expression in human primary hepatocytes at 10 uM incubated for 48 hrs by relative-quantitation label-free proteomics analysis relative to NVP. The class given is cell-based. A digest of the protocol:
as §3

In another series the target is Cytochrome P450 2C19 (Homo sapiens, UniProt P33261). Description: Drug metabolism assessed as human CYP2C19-mediated formation of 12-OHNVP at 10 uM pre-incubated for 30 mins followed by addition of NADPH regenerating reagents by uHPLC-MS analysis. Format: ADME. The note with it: recombinant enzyme. The gist of the method:
as §2

Another series concerns the target T1, Cytochrome P450 2C8 (Homo sapiens, UniProt P10632).
T1 sequence (P10632 whole entry): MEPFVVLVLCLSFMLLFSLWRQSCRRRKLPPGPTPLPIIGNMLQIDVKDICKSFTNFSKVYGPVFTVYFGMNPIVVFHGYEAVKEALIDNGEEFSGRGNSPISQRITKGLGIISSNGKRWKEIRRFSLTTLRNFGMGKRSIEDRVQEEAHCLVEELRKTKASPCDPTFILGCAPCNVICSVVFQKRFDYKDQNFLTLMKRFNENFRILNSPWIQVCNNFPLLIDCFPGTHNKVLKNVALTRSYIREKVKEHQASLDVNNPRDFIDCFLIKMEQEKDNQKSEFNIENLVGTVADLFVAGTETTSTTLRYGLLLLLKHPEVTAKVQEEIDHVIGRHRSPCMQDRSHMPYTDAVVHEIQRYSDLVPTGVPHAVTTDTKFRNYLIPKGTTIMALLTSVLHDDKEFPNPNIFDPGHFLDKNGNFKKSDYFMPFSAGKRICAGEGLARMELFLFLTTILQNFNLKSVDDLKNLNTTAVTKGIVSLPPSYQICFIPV
Description: Drug metabolism assessed as human CYP2C8-mediated formation of 12-OHNVP at 10 uM […] by uHPLC-MS analysis. The class given is ADME. The note with it: recombinant enzyme. The gist of the method:
as §2

Series [11] relates to Hepatocyte. As to the kind of experiment: Induction of change in CARS2 protein expression in human primary hepatocytes at 10 uM incubated for 48 hrs by relative-quantitation label-free proteomics analysis relative to NVP. Format: cell-based. The gist of the method: as §3
The subject of series [12] is Hepatocyte. Description: Induction of change in SHMT2 protein expression in human primary hepatocytes at 10 uM incubated for 48 hrs by relative-quantitation label-free proteomics analysis relative to NVP. Format: cell-based. A digest of the protocol:
as §3

The test system of series [13] is Cytochrome P450. Description: Drug metabolism in human primary hepatocytes assessed as Cytochrome P450-mediated formation of 3-OHNVP at 10 uM incubated for 24 to 48 hrs by uHPLC-MS analysis. Format: ADME, cell-based. The gist of the method: as §4

Chain of Cytochrome P450 2C19 (P33261 whole entry): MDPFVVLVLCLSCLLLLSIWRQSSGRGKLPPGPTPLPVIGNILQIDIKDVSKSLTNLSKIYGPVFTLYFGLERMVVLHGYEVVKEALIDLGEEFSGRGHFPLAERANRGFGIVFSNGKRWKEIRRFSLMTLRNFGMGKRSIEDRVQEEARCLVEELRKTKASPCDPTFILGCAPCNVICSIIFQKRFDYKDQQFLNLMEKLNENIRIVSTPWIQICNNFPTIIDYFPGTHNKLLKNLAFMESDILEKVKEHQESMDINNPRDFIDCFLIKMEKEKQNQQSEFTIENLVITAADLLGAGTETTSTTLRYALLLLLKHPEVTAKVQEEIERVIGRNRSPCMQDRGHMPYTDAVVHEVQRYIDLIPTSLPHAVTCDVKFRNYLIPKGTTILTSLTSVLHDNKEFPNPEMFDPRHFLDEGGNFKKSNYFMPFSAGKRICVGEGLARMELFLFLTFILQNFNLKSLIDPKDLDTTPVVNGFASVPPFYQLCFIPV

`[2H]C([2H])([2H])c1ccnc2c1NC(=O)c1cccnc1N2C1CC1`: the “fold change (FC)” value in the series with Hepatocyte [1] is -5.67; with Hepatocyte [3], -1.52; in the series with Hepatocyte [4], -1.4; in the series with Hepatocyte [5], 1.4; in the series with Hepatocyte [6] it was -1.63; in the series on Hepatocyte [10], -1.42. Also, the “fold change (FC)” value in the series on Hepatocyte [11] is on record as 1.85; in the series on Hepatocyte [12] it was -1.28. For the same compound, the Drug metabolism entry (in series [2]; at Cytochrome P450 2D6; with Cytochrome P450 [7]; with Cytochrome P450 [9]; at Cytochrome P450 2C19; at Cytochrome P450 2C8) was “Metabolite_Detected” each time. Besides, the Drug metabolism entry in the series on Cytochrome P450 [13] was “Metabolite_Detected”. In addition, the Kcat/Km with Cytochrome P450 [8] was found to be 0.153 M⁻¹ s⁻¹.

Source of the values: ChEMBL document CHEMBL4613248, “Twelfth-Position Deuteration of Nevirapine Reduces 12-Hydroxy-Nevirapine Formation and Nevirapine-Induced Hepatocyte Death” (J Med Chem, 2020).
